# Rows were chosen to be rich in hits. Some 3.8% of all compounds tested hit in one or more screens of this group.
# RGS4 act: RGS4 potentiators or activators, primary screen, cell-based, HEK293 M3R inducible RGS4, calcium flux; carbachol calcium flux Fluo4; active compounds read low; B-score at 10 µM; 310,000 tested, 0.92% active; AID 463111, 2010;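 active = B-score of the integrated calcium signal more than 4 SD below the library mean, with starting fluorescence not abnormally high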;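 note: negative B-score means reduced calcium response which marks RGS4 activation or potentiation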
#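 test system = M3R-expressing HEK293 line, RGS4 induced by doxycycline | probe or stimulus = carbachol at ECmax as muscarinic agonist stimulus | timing = dye loading 30 min 37 °C, buffer rest 30 min RT | signal = calcium dye Fluo4 fluorescence | evaluation = B score from integrated fluorescence ratio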
# MrgX1 allo act: positive allosteric modulators of MrgX1, primary screen, HEK293 cells, Fluo-4 calcium flux; Mas-related G-protein coupled receptor member X1 (Homo sapiens), Q96LB2; B-score at 10 µM; 310,000 tested, 0.63% active; FDSS; active compounds read high; AID 588675, 2011;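 active = plate-corrected calcium response at least 3 library SD above typical, normal starting fluorescence, not activating the receptor alone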;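 note: compound read alongside a low EC10 to EC30 dose of BAM8-22 agonist; peak minus trough fluorescence over baseline measured at the second addition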
# Target sequence (Q96LB2 whole entry, looked up): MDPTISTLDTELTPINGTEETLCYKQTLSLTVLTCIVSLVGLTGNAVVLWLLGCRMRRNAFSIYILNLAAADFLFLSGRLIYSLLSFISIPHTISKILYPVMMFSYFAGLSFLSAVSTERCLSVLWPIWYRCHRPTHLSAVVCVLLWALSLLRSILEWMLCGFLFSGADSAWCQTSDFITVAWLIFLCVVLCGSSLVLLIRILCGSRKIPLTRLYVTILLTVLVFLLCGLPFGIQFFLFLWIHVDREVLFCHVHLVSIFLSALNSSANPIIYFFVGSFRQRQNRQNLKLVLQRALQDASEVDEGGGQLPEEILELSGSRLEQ
# MrgX1 agonist: agonists of human MrgX1 receptor, primary screen, HEK293 cells, Fluo-4 calcium flux. Mas-related G-protein coupled receptor member X1 (Homo sapiens), Q96LB2. Fluo-4 calcium fluorescence, agonist mode; active compounds read high. B-score at 10 µM. 310,000 tested, 0.44% active;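 active = calcium response B-score plate-corrected fluorescence ratio at least 3 library SD, with starting fluorescence B-score inside 5 SD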
#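 System: HEK293 cells stably expressing human MrgX1 receptor; Dosing: test compound in the initial addition of three; Schedule: overnight plating, then 30 min 37 °C plus 30 min room-temperature dye loading; Detection: kinetic calcium dye fluorescence, Fluo-4 NW; Controls: per-plate positive and negative controls for Z′ factor.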
# Lipid droplet: inhibitors of hepatocyte lipid droplet formation, primary screen, imaging, high-throughput imaging, BODIPY stain; AML12 mouse hepatocytes, oleate lipid droplets; inhibition, % at 6.5 µM; 240,000 tested, 0.4% active; AID 1656, 2009;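 active = lipid droplet intensity inhibited by at least 50%, with more than 500 cells counted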
#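 Test system: AML12 mouse liver cells; schedule: overnight exposure; technique: high-content imaging of BODIPY-stained droplets and DAPI nuclei; read-out: % inhibition of corrected integrated BODIPY droplet signal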
# MrgX1 antag: antagonists of human MrgX1 receptor, primary screen, HEK293 cells, Fluo-4 calcium flux | 310,000 tested, 1.3% active | AID 588676, 2011 | Mas-related G-protein coupled receptor member X1 (Homo sapiens), Q96LB2 | BAM8-22 antagonism; active compounds read low | B-score at 10 µM;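 active = calcium-response B-score plate-corrected more than 3 library SD below zero, starting fluorescence within 5 deviations, no agonist response on first addition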;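 note: peak minus trough fluorescence over baseline after final BAM8-22 challenge near maximal dose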
# RGS4 block: RGS4 inhibitors, primary screen, cell-based, HEK293 M3R inducible RGS4, calcium flux | Fluo-4 calcium flux; active compounds read high; triggered by carbachol at its EC20 | B-score at 10 µM | 310,000 tested, 0.45% active;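 active = B-score, a plate-corrected calcium signal, over three deviations above library mean, with baseline fluorescence within five deviations of library mean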;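 note: RGS4 expression induced by doxycycline in cells with stable M3 receptor; B-score is computed from the integrated fluorescence ratio over baseline after carbachol; higher B-score means a larger calcium signal and so more RGS4 inhibition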
# Target sequence (P49798 whole entry, looked up): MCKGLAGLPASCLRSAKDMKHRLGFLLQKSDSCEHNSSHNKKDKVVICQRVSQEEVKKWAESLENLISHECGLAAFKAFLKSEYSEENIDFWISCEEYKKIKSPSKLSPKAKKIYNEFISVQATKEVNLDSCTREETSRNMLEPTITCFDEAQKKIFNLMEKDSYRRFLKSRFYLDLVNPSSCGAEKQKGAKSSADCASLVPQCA
# The depositor's hits bear a star; i = inactive; x = no result shown.
SMILES,RGS4 act,MrgX1 allo act,MrgX1 agonist,Lipid droplet,MrgX1 antag,RGS4 block
O=C1C(=O)c2cccc3cccc1c23,i,i,27*,25,i,i
C[N+]12CCC(CC1)C(=C(c1ccccc1)c1ccccc1)C2,-8.8*,i,i,0,i,i
Cc1cc(OC(=O)N(C)C)nc(-c2ccc(C)c(Cl)c2)n1,i,i,i,-4,i,i
C[N+]12CCC(CC1)C(C(O)(c1ccccc1)c1cccs1)C2 (centres undefined),-7.7*,i,i,8,i,i
C=C(C=O)C[C@@H]1C[C@H](O)C2OC3C[C@]4(C)OC5/C=C\CC6OC7C(CC=CCC6OC5CCCC4OC3CC2O1)OC1CC2OC3CC(=O)OC3C[C@@H](C)C[C@@]2(C)OC1C[C@@H]7C (some centres undefined),-9.7*,x,x,26,x,i
O=C1/C(=C\c2ccccc2)C2OCC=C3CN4CCC56c7ccccc7N1C5C2C3CC46 (centres undefined),i,i,i,29,-6.6*,i
CCN1C(=O)/C(=C\c2ccc([N+](=O)[O-])s2)C(=O)NC1=S,x,x,x,6,x,x
CN1C(=O)/C(=C/C=C/c2ccco2)C(=O)NC1=S,i,i,i,1,i,i
CC[N+]12CCC(CC1)C(=C(c1ccccc1)c1ccccc1)C2,-10*,i,i,-9,i,i
COc1ccc(C(=O)O/N=C(/C(N)=O)P(=O)(OC(C)C)OC(C)C)cc1,-7.7*,i,i,-7,i,i
NC(N)=N/N=C/c1ccc(N(c2ccccc2)c2ccccc2)cc1,-8.3*,i,i,-7,i,i
CC(C)C(=O)NC(Oc1ccccc1Cl)C(Cl)(Cl)Cl (centres undefined),i,i,i,0,i,i
CN1CCN(c2ccc([N+](=O)[O-])c3no[n+]([O-])c23)CC1,-8.2*,i,i,-50,i,i
Cc1ccnc(NS(=O)(=O)c2ccc(N=Cc3c(O)n(C)c(=O)n(C)c3=O)cc2)n1,i,6.6*,i,38,i,i
Cc1cc(OCC(=O)N2C[C@H]3C[C@@H](C2)c2cccc(=O)n2C3)c2c(C)cc(=O)oc2c1,i,i,i,-2,i,i
Brc1ccc(-[n+]2c(-c3ccccc3)cc(-c3ccccc3)cc2-c2ccccc2)cc1,-8.6*,i,i,x,i,i
CCN(CC)P(=O)(c1nccn1C)N(CC)CC,i,i,i,17,i,i
O=c1[nH]c(O)c(/C=C2/C=CC(c3cc(Cl)ccc3Cl)=N2)c(=O)[nH]1,i,i,i,0,-7*,i
O=C1NC(=O)N(CCc2ccc(F)cc2)C(=O)/C1=C\C=C\c1ccccc1,x,x,x,2,x,x
CCOC(C(=O)OCC(O)CN(CC)CC)(c1ccccc1)c1ccccc1 (centres undefined),i,i,i,x,i,i
CCOP(=O)(OCC)C(Cc1ccccc1)NC(C)=O (centres undefined),i,i,i,1,i,i
O=C1NC(=O)C(=Cc2ccc(-c3ccc(S(=O)(=O)N4CCOCC4)cc3)o2)C(=O)N1,i,i,i,-6,i,i
Cc1ccc(-n2c(O)c(/C=N/N3CCCCC3c3cccnc3)c(=O)[nH]c2=S)cc1 (centres undefined),i,i,i,-23,i,i
COc1ccc(-[n+]2c(-c3ccccc3)cc(-c3ccc(C)cc3)cc2-c2ccccc2)cc1,-7.5*,14*,i,-118,-6.7*,i
COC(=O)C(O)(c1ccc(N(C)C(=O)c2cccs2)cc1)C(F)(F)F (centres undefined),i,i,i,5,i,i
SMILES,RGS4 act,MrgX1 allo act,MrgX1 agonist,Lipid droplet,MrgX1 antag,RGS4 block
CC(C)[C@]12O[C@H]1[C@@H]1O[C@]13[C@]1(O[C@H]1C[C@H]1C4=C(CC[C@@]13C)C(=O)OC4)[C@@H]2O,i,i,i,87*,i,i
CCC(C)N1C(=O)NC(=O)C2(Cc3cc(C)ccc3N(C)C2)C1=O (centres undefined),i,i,i,x,i,i
COc1ccc(/C=N\N=C(N)N)cc1,i,i,i,4,i,i
COC(=O)C1=C(c2cccc(OC)c2OC)C[C@@H]2CC[C@H]1N2C(=O)NCc1cccc2ccccc12,i,i,i,x,i,i
CCCOC(=O)c1ccc(-[n+]2c(-c3ccccc3)cc(-c3ccccc3)cc2-c2ccccc2)cc1,-7.2*,i,34*,x,i,i
CCOC(=O)C(O)(c1ccc(N(C)C(=O)c2ccc(Cl)c(Cl)c2)cc1)C(F)(F)F (centres undefined),i,i,i,-26,i,i
C[N+]1=C(/C=C/Nc2ccccc2)C(C)(C)c2ccccc21,i,i,i,-13,-4.9*,i
COc1ccc(C(=O)C2CCCN(Cc3ccc(C)s3)C2)c(OC)c1 (centres undefined),i,i,i,-25,i,i
CC[N+](C)(CC)CCCOC(=O)C(O)(c1ccccc1)C1CCCCC1 (centres undefined),-7.1*,i,i,-13,i,i
[N-]=[N+]=NCc1cn2cccnc2n1,i,i,i,-5,i,i
COc1c2c(cc3c1OCO3)CC[N+](C)=C2,i,i,i,-1,i,i
Cc1cc(N2CCCC2)ccc1C=C(C#N)C#N,i,i,i,5,-5.5*,i
CC/C(=N\N1CCCCCC1)c1c(O)n(-c2ccc(C)cc2)c(=O)[nH]c1=O,i,11*,i,-31,i,i
COc1cccc(C(=O)C2CCCN(C3CCOCC3)C2)c1 (centres undefined),i,i,i,-1,i,i
Cc1cc(N2CCCCC2)ccc1C=C1C(=O)N(C)C(=S)N(C)C1=O,i,i,i,-2,i,i
O=c1c2ccccc2[se]n1-c1ccccc1,i,i,40*,-29,i,i
CCOC(C(=O)OCCC[N+](C)(CC)CC)(c1ccccc1)c1ccccc1,-8.7*,i,i,8,i,i

# Screens (PubChem)
